# According to ChEMBL document CHEMBL4715800, “Synthesis and Antiviral Evaluation of Octadecyloxyethyl Benzyl 9-[(2-Phosphonomethoxy)ethyl]guanine (ODE-Bn-PMEG), a Potent Inhibitor of Transient HPV DNA Amplification” (J Med Chem, 2016):
# Experiments:
# [1] = Drug uptake in HFF cells at 1 uM incubated for 1 to 48 hrs using [14C]-labelled compound by liquid scintillation counting; type: ADME, cell-based; details: human, TDE = time-dependent effect, time 1-48 hrs
# Outline: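 HFF cells exposed to 1 μM [14C]-labelled compound for 1 to 48 h. Cell-associated radioactivity measured in duplicate to assess uptake.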
# [2] = Drug metabolism in HFF cells assessed as PMEGpp levels at 1 uM measured for 14 days using [14C]-labelled compound by liquid scintillation counting; type: ADME, cell-based; details: human, 336 h, TDE = time-dependent effect, time 14 day
# Outline: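 After 48 h exposure to 1 μM [14C]-labelled compound, drug removed from HFF cells. Persistence of intracellular PMEGpp followed over time; average of two separate determinations.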
# [3] = Drug metabolism in HFF cells assessed as PMEG levels at 1 uM incubated for 48 hrs using [14C]-labelled compound by liquid scintillation counting; type: ADME, cell-based; details: human
# Outline: (§1)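 HFF cells exposed for 48 h to 1 μM [14C]-labelled compound, then drug removed. Intracellular PMEG, PMEGp and PMEGpp measured. Values are the average of two separate determinations.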
# [4] = Drug metabolism in HFF cells assessed as PMEGp levels at 1 uM incubated for 48 hrs using [14C]-labelled compound by liquid scintillation counting; type: ADME, cell-based; details: human; outline: as §1
# [5] = Selectivity index, ratio of CC50 for C-33-A cells to EC50 for inhibition of HPV-18 DNA amplification in C-33-A cells
# Outline: (§2)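 Ratio CC50/EC50. CC50 is from CellTiter-Glo in C33A cells. EC50 is from NanoLuc luciferase readout of HPV ori-plasmid replication in C33A cells cotransfected with type-matched E1/E2 vectors.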
# [6] = Inhibition of HPV-18 DNA amplification in C-33-A cells incubated for 48 hrs by luciferase reporter gene assay; type: functional, cell-based, human papillomavirus 18
# Outline: (§3)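 HPV-negative cervical cancer C33A cells transiently transfected with type-matched HPV-11, -16 or -18 E1 and E2 expression vectors plus an ori-plasmid carrying a NanoLuc reporter. After drug dilutions and incubation, ori-plasmid replication is read as the rise in luciferase activity and EC50 is determined. Cytotoxicity (CC50) is measured in C33A cells by CellTiter-Glo.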
# [7] = Inhibition of HPV-16 DNA amplification in C-33-A cells incubated for 48 hrs by luciferase reporter gene assay; type: functional, cell-based, Human papillomavirus 16; outline: as §3
# [8] = Inhibition of HPV-16 DNA amplification in HEK293 cells incubated for 48 hrs by qPCR analysis; type: functional, cell-based, Human papillomavirus 16
# Outline: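 HEK-293 cells cotransfected with an HPV-16 origin-containing plasmid and HPV-16 E1 and E2 expression vectors, then treated with drug dilutions and incubated. Ori-plasmid amplification quantified by real-time qPCR; EC50 calculated from at least three independent experiments.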
# [9] = Selectivity index, ratio of CC50 for C-33-A cells to EC50 for inhibition of HPV-16 DNA amplification in C-33-A cells; outline: as §2
# [10] = Selectivity index, ratio of CC50 for C-33-A cells to EC90 for inhibition of HPV-18 DNA amplification in C-33-A cells
# Outline: (§4)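 Ratio CC50/EC90. CC50 is from CellTiter-Glo cytotoxicity in C33A cells. EC90 is from NanoLuc luciferase readout of HPV-16 or -18 ori-plasmid replication in C33A cells cotransfected with type-matched E1/E2 vectors.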
# [11] = Inhibition of HPV-11 DNA amplification in HEK293 cells incubated for 48 hrs by qPCR analysis; type: functional, cell-based, human papillomavirus 11
# Outline: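 HEK-293 cells cotransfected with an HPV-11 origin-containing plasmid and HPV-11 E1 and E2 expression vectors, then exposed to drug dilutions and incubated. Ori-plasmid amplification is measured by quantitative real-time PCR and EC50 is calculated. At least three independent experiments.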
# [12] = Selectivity index, ratio of CC50 for C-33-A cells to EC50 for inhibition of HPV-11 DNA amplification in C-33-A cells; outline: as §2
# [13] = (§5) Cytotoxicity in human C-33-A cells by CellTiter-Glo reagent assay; type: cell-based; details: C-33-A cells; outline: as §3
# [14] = Inhibition of HPV-11 DNA amplification in C-33-A cells incubated for 48 hrs by luciferase reporter gene assay; type: functional, cell-based, human papillomavirus 11; outline: as §3
# [15] = Selectivity index, ratio of CC50 for C-33-A cells to EC90 for inhibition of HPV-16 DNA amplification in C-33-A cells; outline: as §4
# [16] = Selectivity index, ratio of CC50 for C-33-A cells to EC90 for inhibition of HPV-11 DNA amplification in C-33-A cells
# [17] = Inhibition of HIV1 92US727 replication in PHA-P-stimulated human PBMCs incubated for 7 days by reverse transcriptase activity based assay; type: functional, cell-based, Human immunodeficiency virus 1, PBMC; details: pbmc
# Outline: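 Human PBMCs infected with a clinical HIV-1 isolate, with AZT as the positive control. Results are the mean of three replicates.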
# HFF = assay: Cytotoxicity in HFF cells incubated for 7 days by CellTiter-Glo assay; type: cell-based; details: human, hff, 168 h; time 7 day
# [18] = Inhibition of HSV2 replication in HFF cells incubated for 7 days; type: functional, cell-based, Human alphaherpesvirus 2; details: hff
# [19] = Selectivity index, ratio of CC50 for human PBMC to EC50 for inhibition of HIV1 92US727 replication in PHA-P-stimulated human PBMCs; type: toxicity; details: pbmc
# Outline: (§6)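 Human PBMCs infected with a clinical HIV-1 isolate, with AZT as positive control. EC50 and CC50 reported as mean ± SD of three replicates; selectivity index = CC50/EC50.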
# [20] = Selectivity index, ratio of CC50 for HEK293 cells to EC50 for inhibition of HPV-11 DNA amplification in HEK293 cells
# Outline: (§7)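 Ratio CC50/EC50 in HEK-293 cells. CC50 is by CellTiter-Glo. EC50 is by qPCR of HPV-11 or HPV-16 ori-plasmid amplification in cells cotransfected with type-matched E1/E2 expression vectors.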
# [21] = Selectivity index, ratio of CC50 for HFF to EC50 for inhibition of HSV2 replication in HFF cells; type: toxicity, cell-based; details: human
# HEK293 = assay: Cytotoxicity in HEK293 cells by CellTiter-Glo assay; details: human, hek293
# C-33-A = assay: as §5; type: cell-based; details: c-33-a; outline: as §3
# [22] = Selectivity index, ratio of CC50 for HEK293 cells to EC50 for inhibition of HPV-16 DNA amplification in HEK293 cells; outline: as §7
# human papillomavirus 11 = assay: Potency index, ratio of EC50 for cidofovir to EC50 for test compound for inhibition of HPV-11 DNA amplification in C-33-A cells incubated for 48 hrs by luciferase reporter gene assay; type: functional
# [23] = Cytotoxicity in human PBMC cells; type: cell-based; details: pbmc; outline: as §6
# [24] = Stability in MEM supplemented with either normal or heat inactivated 10% FBS assessed as compound remaining at 37 degC after 38 days by reverse phase HPLC analysis; details: time 38.0 day
# Outline: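 Compound incubated at 37 °C in MEM with 10% FBS, either normal or heat-inactivated. After 38 days, analysed by reverse-phase HPLC on a polar RP column with a water/methanol gradient at 0.8 mL/min. Remaining parent and monoester degradation product quantified as peak area.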
# [25] = human papillomavirus 18, C-33-A, 48 h
# [26] = Human papillomavirus 16, C-33-A, 48 h
# [27] = human papillomavirus 11, C-33-A, 48 h
smiles,measurement,setting,value
CCCCCCCCCCCCCCCCCCOCCOP(=O)(O)COCCn1cnc2c(=O)[nH]c(N)nc21,Drug uptake,[1],Tde
CCCCCCCCCCCCCCCCCCOCCOP(=O)(COCCn1cnc2c(=O)[nH]c(N)nc21)OCc1ccccc1 (stereo not given),Drug uptake,[1],Tde
same,Drug metabolism,[2],Tde
same,Drug uptake,[3],Metabolite_Detected
same,Drug uptake,[4],Metabolite_Detected
CCCCCCCCCCCCCCCCCCOCCOP(=O)(COCCn1cnc2c(=O)[nH]c(N)nc21)Oc1ccccc1 (stereo not given),Ratio CC50/EC50,[5],980
same,EC50,[6]; [25],60 nM
same,EC90,[6]; [25],280 nM
same,EC50,[7]; [26],90 nM
same,EC90,[7]; [26],490 nM
same,EC50,[8],5200 nM
same,Ratio CC50/EC50,[9],670
same,Ratio,[10],210
same,EC50,[11],9500 nM
same,Ratio CC50/EC50,[12],490
same,CC50,[13],49000 nM
same,EC50,[14]; [27],100 nM
same,EC90,[14]; [27],610 nM
same,Ratio,[15],120
same,Ratio,[16],80
CCCCCCCCCCCCCCCCCCOCCOP(=O)(COCCn1cnc2c(=O)[nH]c(N)nc21)OCc1ccccc1 (stereo in doubt; form 1) [listing 1 of 2 here],Ratio CC50/EC50,[5],>100
same,EC50,[6]; c-33-a,100 nM
same,EC90,[6]; time 48 hrs,590 nM
same,EC50,[17],2 nM
same,EC50,[7]; c-33-a,40 nM
same,EC90,[7]; time 48 hrs,640 nM
same,EC50,[8],200 nM
same,Ratio CC50/EC50,[9],>250
same,Ratio,[10],>17
same,CC50,HFF,5200 nM
same,EC50,[18],22 nM
same,Ratio CC50/EC50,[19],11
same,Ratio CC50/EC50,[20],42
same,Ratio CC50/EC50,[12],61
same,Ratio CC50/EC50,[21],240
same,CC50,HEK293,17000 nM
same,CC50,C-33-A,≥ 10000 nM
same,EC50,[14]; c-33-a,180 nM
same,EC90,[14]; time 48 hrs,720 nM
same,Ratio CC50/EC50,[22],85
same,Ratio EC50,human papillomavirus 11,>300
same,CC50,[23],20 nM
same,Ratio,[15],>16
same,Ratio,[16],15
CCCCCCCCCCCCCCCCCCOCCOP(=O)(COCCn1cnc2c(=O)[nH]c(N)nc21)OCc1ccccc1 (stereo in doubt; form 1) [listing 2 of 2 here],Stability,[24],83%
